Reference: ChEMBL document CHEMBL4038284, “Synthesis of novel quinoline-based 4,5-dihydro-1H-pyrazoles as potential anticancer, antifungal, antibacterial and antiprotozoal agents” (Eur J Med Chem, 2017)
≈ marks a conversion by molar mass, not a printed value.

Assays:
Candida albicans [1] = assay: Growth inhibition of Candida albicans ATCC 10231 at 3.4 ug/ml incubated for 48 hrs under dark condition by broth microdilution method relative to control; type: functional; settings: ATCC 10231, 48 h, read-out: GI
Cryptococcus neoformans [2] = assay: Growth inhibition of Cryptococcus neoformans ATCC 32264 at 250 ug/ml incubated for 48 hrs under dark condition by broth microdilution method relative to control; type: functional; settings: ATCC 32264, 48 h, read-out: GI
Procedure, shortened: (§1)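 CLSI M27-A3 broth microdilution in RPMI-1640, DMSO ≤1%. Inoculum 1-5 × 10^3 CFU/mL. Incubated 48 h at 30 °C, dark. % inhibition = 100 − (OD405 test − sterility control)/(OD405 growth control − sterility control), with growth and sterility control wells. Triplicate.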

Trypanosoma cruzi = assay: Antitrypanosomal activity against Trypanosoma cruzi Tulahuen intracellular amastigote harboring LacZ infected in human U937 cells after 72 hrs by CPRG/Nonidet reagent based spectrophotometric method; type: functional, cell-based; settings: U-937, 72 h
Procedure, shortened: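 U-937 cells at 2.5 × 10^5 cells/mL in RPMI-1640 with 10% serum and 0.1 µg/mL PMA were infected with β-galactosidase-transfected Tulahuen epimastigotes at 5 parasites per cell. Infected cells were exposed to 50, 12.5, 3.125 and 0.78 µg/mL for 72 h. CPRG (100 uM) and 0.1% Nonidet P-40 were added for 3 h, read at 570 nm. EC50 by Probit. Triplicate, at least two experiments; benznidazole as reference.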

Staphylococcus aureus [3] = assay: Antibacterial activity against vancomycin-intermediate Staphylococcus aureus after 24 hrs by resazurin dye based microdilution assay; type: functional
Procedure, shortened: (§2)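 MIC taken as the lowest concentration giving visible inhibition and/or by resazurin (1 mg/mL). Gentamicin was the control. Run in duplicate, repeated at least three times.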

Candida albicans [4] = assay: Growth inhibition of Candida albicans ATCC 10231 at 125 ug/ml incubated for 48 hrs under dark condition by broth microdilution method relative to control; type: functional; settings: ATCC 10231, 48 h, read-out: GI; procedure, shortened: as §1
Klebsiella pneumoniae [5] = assay: Antibacterial activity against carbapenemase positive Klebsiella pneumoniae BAA 1705 after 24 hrs by resazurin dye based microdilution assay; type: functional; settings: BAA 1705, 24 h; procedure, shortened: as §2
Candida albicans [6] = assay: Antifungal activity against Candida albicans ATCC 10231 incubated for 48 hrs under dark condition by broth microdilution method; type: functional; settings: ATCC 10231, 48 h
Procedure, shortened: (§3)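 CLSI M27-A3 broth microdilution in RPMI-1640, DMSO ≤1%, compounds at 250-0.98 µg/mL final. Inoculum 1-5 × 10^3 CFU/mL. Incubated 48 h at 30 °C in a moist dark chamber, read at OD405. MIC80 and MIC50 taken from % inhibition dose-response curves (mean ± SEM, triplicate). Amphotericin B was the positive control.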

Cryptococcus neoformans [7] = assay: Growth inhibition of Cryptococcus neoformans ATCC 32264 at 125 ug/ml incubated for 48 hrs under dark condition by broth microdilution method relative to control; type: functional; settings: ATCC 32264, 48 h, read-out: GI; procedure, shortened: as §1
Candida albicans [8] = assay: Growth inhibition of Candida albicans ATCC 10231 at 250 ug/ml incubated for 48 hrs under dark condition by broth microdilution method relative to control; type: functional; settings: ATCC 10231, 48 h, read-out: GI; procedure, shortened: as §1
Cryptococcus neoformans [9] = assay: Growth inhibition of Cryptococcus neoformans ATCC 32264 at 15.62 ug/ml incubated for 48 hrs under dark condition by broth microdilution method relative to control; type: functional; settings: ATCC 32264, 48 h, read-out: GI; procedure, shortened: as §1
Leishmania panamensis = assay: Antileshmanial activity against EpiR/GFP fused Leishmania panamensis MHOM/CO/87/UA140 intracellular amastigotes infected in human […] cells after 72 hrs by flow cytometric method; type: functional, cell-based; settings: MHOM/CO/87/UA140, 72 h
Procedure, shortened: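 PMA-treated U-937 cells (3 × 10^5 cells/mL) infected with stationary-phase GFP L. panamensis promastigotes (15:1), 3 h at 34 °C, then washed. After 24 h, compounds added at 50, 12.5, 3.125 and 0.78 µg/mL for 72 h at 37 °C. EC50 by Probit; triplicate, two experiments.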

Cryptococcus neoformans [10] = assay: Antifungal activity against Cryptococcus neoformans ATCC 32264 incubated for 48 hrs under dark condition by broth microdilution method; type: functional; settings: ATCC 32264, 48 h; procedure, shortened: as §3
Cryptococcus neoformans [11] = assay: Growth inhibition of Cryptococcus neoformans ATCC 32264 at 7.8 ug/ml incubated for 48 hrs under dark condition by broth microdilution method relative to control; type: functional; settings: ATCC 32264, 48 h, read-out: GI; procedure, shortened: as §1
Cryptococcus neoformans [12] = assay: Growth inhibition of Cryptococcus neoformans ATCC 32264 at 31.25 ug/ml incubated for 48 hrs under dark condition by broth microdilution method relative to control; type: functional; settings: ATCC 32264, 48 h, read-out: GI; procedure, shortened: as §1
Plasmodium falciparum = assay: Antiplasmodial activity against chloroquine-sensitive Plasmodium falciparum 3D7 assessed as reduction in parasitic LDH activity after 48 hrs by Malstat reagent based […] method; type: functional; settings: 3D7, 48 h
Procedure, shortened: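 Unsynchronized P. falciparum 3D7 at 0.5% parasitemia and 1% hematocrit in RPMI with 3% Albumax II. Exposed to 100, 25, 6.25 and 1.56 µg/mL for 48 h at 37 °C under 90% N2/5% CO2/5% O2. After three freeze-thaw cycles, LDH measured with Malstat and NBT/PES, 1 h in the dark, read at 650 nm. IC50 by Probit; triplicate, ≥2 experiments.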

Pseudomonas aeruginosa = assay: Antibacterial activity against Pseudomonas aeruginosa ATCC 27853 after 24 hrs by resazurin dye based microdilution assay; type: functional; settings: ATCC 27853, 24 h; procedure, shortened: as §2
Escherichia coli = assay: Antibacterial activity against Escherichia coli ATCC 25922 after 24 hrs by resazurin dye based microdilution assay; type: functional; settings: ATCC 25922, 24 h; procedure, shortened: as §2
Staphylococcus aureus [13] = assay: Antibacterial activity against methicillin-sensitive Staphylococcus aureus ATCC 25923 after 24 hrs by resazurin dye based microdilution assay; type: functional; settings: ATCC 25923, 24 h; procedure, shortened: as §2
Staphylococcus aureus [14] = assay: Antibacterial activity against methicillin-resistant Staphylococcus aureus ATCC 43300 after 24 hrs by resazurin dye based microdilution assay; type: functional; settings: ATCC 43300, 24 h
Procedure, shortened: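 Broth microdilution in Mueller Hinton broth, inoculum 5 × 10^5 – 8 × 10^5. Compound stocks diluted in MHB with 5% DMSO and 0.1% Tween 80. Incubation 24 h at 35-37 °C. MIC is the lowest concentration with visible growth inhibition and/or by resazurin (1 mg/mL) read-out. Gentamicin as control. Run in duplicate, replicated at least three times.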

Candida albicans [15] = assay: Growth inhibition of Candida albicans ATCC 10231 at 7.8 ug/ml incubated for 48 hrs under dark condition by broth microdilution method relative to control; type: functional; settings: ATCC 10231, 48 h, read-out: GI; procedure, shortened: as §1
Neisseria gonorrhoeae = assay: Antibacterial activity against beta lactamase positive Neisseria gonorrhoeae ATCC 31426 by oxidase test; type: functional
Procedure, shortened: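 Agar dilution MIC on GC agar with 1% isovitalex containing increasing compound concentrations. Plates inoculated with about 1×10^4 CFU (5 µL). MIC is the lowest concentration that inhibited growth, with growth confirmed by oxidase test. Run in duplicate, repeated at least three times.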

Cryptococcus neoformans [16] = assay: Growth inhibition of Cryptococcus neoformans ATCC 32264 at 3.4 ug/ml incubated for 48 hrs under dark condition by broth microdilution method relative to control; type: functional; settings: ATCC 32264, 48 h, read-out: GI
U-937 = assay: Cytotoxicity against human U937 cells after 72 hrs by MTT assay; type: cell-based; settings: u-937, 72 h
Procedure, shortened: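 Exponentially growing U-937 at 1 × 10^5 cells/mL in RPMI-1640 with 10% FBS were exposed to 200, 50, 12.5 and 3.125 µg/mL for 72 h at 37 °C, 5% CO2. MTT for 3 h, stopped with isopropanol/SDS, formazan read at 570 nm, blank-corrected. LC50 by Probit from % viability against untreated cells. Triplicate, at least two independent experiments.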

Candida albicans [17] = assay: Growth inhibition of Candida albicans ATCC 10231 at 62.5 ug/ml incubated for 48 hrs under dark condition by broth microdilution method relative to control; type: functional; settings: ATCC 10231, 48 h, read-out: GI; procedure, shortened: as §1
Klebsiella pneumoniae [18] = assay: Antibacterial activity against ESBL positive Klebsiella pneumoniae ATCC 700603 after 24 hrs by resazurin dye based microdilution assay; type: functional; settings: Klebsiella pneumoniae, 700603, 24 h; procedure, shortened: as §2
Candida albicans [19] = assay: Growth inhibition of Candida albicans ATCC 10231 at 31.25 ug/ml incubated for 48 hrs under dark condition by broth microdilution method relative to control; type: functional; settings: ATCC 10231, 48 h, read-out: GI; procedure, shortened: as §1
Cryptococcus neoformans [20] = assay: Growth inhibition of Cryptococcus neoformans ATCC 32264 at 62.5 ug/ml incubated for 48 hrs under dark condition by broth microdilution method relative to control; type: functional; settings: ATCC 32264, 48 h, read-out: GI; procedure, shortened: as §1
Candida albicans [21] = assay: Growth inhibition of Candida albicans ATCC 10231 at 15.62 ug/ml incubated for 48 hrs under dark condition by broth microdilution method relative to control; type: functional; settings: ATCC 10231, 48 h, read-out: GI; procedure, shortened: as §1

## Cc1ccc(C2=NN(c3ccc(Cl)cc3)C(c3cccc(Nc4ccnc5cc(Cl)ccc45)c3)C2)cc1 (stereo not given)
Candida albicans [1]
  inhibition of growth at 3.4 µg/mL: 0%
Cryptococcus neoformans [2]
  inhibition of growth at 250 µg/mL: 22.8%
Trypanosoma cruzi
  EC50: 21.9 µg/mL (≈ 41.9 µM)
Staphylococcus aureus [3]
  MIC: > 1000 µg/mL
Candida albicans [4]
  inhibition of growth at 125 µg/mL: 16.2%
Klebsiella pneumoniae [5]
  MIC: > 1000 µg/mL
Candida albicans [6]
  MIC50: ≥ 250 µg/mL
  MIC80: ≥ 250 µg/mL
Cryptococcus neoformans [7]
  inhibition of growth at 125 µg/mL: 15.9%
Candida albicans [8]
  inhibition of growth at 250 µg/mL: 36.5%
Cryptococcus neoformans [9]
  inhibition of growth at 15.62 µg/mL: 6.99%
Leishmania panamensis
  EC50: 49.4 µg/mL (≈ 94.4 µM)
Cryptococcus neoformans [10]
  MIC50: ≥ 250 µg/mL
  MIC80: ≥ 250 µg/mL
Cryptococcus neoformans [11]
  inhibition of growth at 7.8 µg/mL: 6.57%
Cryptococcus neoformans [12]
  inhibition of growth at 31.25 µg/mL: 10.9%
Plasmodium falciparum
  EC50: 13.7 µg/mL (≈ 26.2 µM)
Pseudomonas aeruginosa
  MIC: > 1000 µg/mL
Escherichia coli
  MIC: > 1000 µg/mL
Staphylococcus aureus [13]
  MIC: > 1000 µg/mL
Staphylococcus aureus [14]
  MIC: > 1000 µg/mL
Candida albicans [15]
  inhibition of growth at 7.8 µg/mL: 5.67%
Neisseria gonorrhoeae
  MIC: > 1000 µg/mL
Cryptococcus neoformans [16]
  inhibition of growth at 3.4 µg/mL: 0%
U-937
  LC50: > 200 µg/mL
Candida albicans [17]
  inhibition of growth at 62.5 µg/mL: 13.1%
Klebsiella pneumoniae [18]
  MIC: > 1000 µg/mL
Candida albicans [19]
  inhibition of growth at 31.25 µg/mL: 8.37%
Cryptococcus neoformans [20]
  inhibition of growth at 62.5 µg/mL: 12.9%
Candida albicans [21]
  inhibition of growth at 15.62 µg/mL: 7.27%
